In one test the test system is A549. As to the kind of experiment: Cytotoxicity against human A549 cells after 72 hrs by MTT assay. The format is functional, cell-based. A digest of the protocol:
(§1)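 Cells were grown in MEM with 10% FBS. About 4 × 10³ cells per well were seeded and held 24 h at 37 °C in 5% CO₂, then exposed to compound at the indicated final concentrations for 72 h. MTT was added at 5 µg/mL final for 4 h at 37 °C, and formazan was dissolved in DMSO. Absorbance was read at 492 nm against 630 nm reference. Each compound was tested three times per line, and IC₅₀ values were averaged.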
(Tetrazolium assays rely on reduction of a dye to a coloured formazan, in cell work by metabolically active cells.)

Test [1] can be described thus: Cytotoxicity against human PC3 cells after 72 hrs by MTT assay. The format is functional, cell-based, PC-3. A digest of the protocol:
as §1

For another test, the system named is MCF7. Nature of the test: Cytotoxicity against human MCF7 cells after 72 hrs by MTT assay. Format: functional, cell-based. The gist of the method: as §1
For another test, the system named is HeLa. Nature of the test: Cytotoxicity against human HeLa cells after 72 hrs by MTT assay. The format is functional, cell-based. A digest of the protocol: as §1
In test [2] the target is Epidermal growth factor receptor (Homo sapiens, UniProt P00533). Nature of the test: Inhibition of EGFR (unknown origin) using FAM-labeled peptide as substrate preincubated for 10 mins followed by addition of substrate by mobility shift assay.
Test [3] has as its target Vascular endothelial growth factor receptor 2 (Homo sapiens, UniProt P35968). Nature of the test: Inhibition of VEGFR2 (unknown origin) using FAM-labeled peptide as substrate preincubated for 10 mins followed by addition of substrate by mobility shift assay. A digest of the protocol: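 Mobility-shift kinase assay. Compounds were serially diluted in 100% DMSO and combined with enzyme for 10 min at room temperature. FAM-labeled peptide plus ATP was then added and incubated at 28 °C. The reaction was stopped with EDTA-containing buffer. Conversion was read on Caliper, and % inhibition = (max − conversion)/(max − min) × 100. IC₅₀ was averaged from at least two experiments.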

The nature of test [4]: Cytotoxicity against human NSCLC cells. Format: functional, cell-based.
[5] abbreviates: Homo sapiens, A549, 72 h, read-out: IC50.
Setting [6] is: Homo sapiens, PC-3, 72 h, read-out: IC50.
Setting [7] is: Homo sapiens, MCF7, 72 h, read-out: IC50.

The structures appear in SMILES notation.

Sequence of Epidermal growth factor receptor (P00533 whole entry): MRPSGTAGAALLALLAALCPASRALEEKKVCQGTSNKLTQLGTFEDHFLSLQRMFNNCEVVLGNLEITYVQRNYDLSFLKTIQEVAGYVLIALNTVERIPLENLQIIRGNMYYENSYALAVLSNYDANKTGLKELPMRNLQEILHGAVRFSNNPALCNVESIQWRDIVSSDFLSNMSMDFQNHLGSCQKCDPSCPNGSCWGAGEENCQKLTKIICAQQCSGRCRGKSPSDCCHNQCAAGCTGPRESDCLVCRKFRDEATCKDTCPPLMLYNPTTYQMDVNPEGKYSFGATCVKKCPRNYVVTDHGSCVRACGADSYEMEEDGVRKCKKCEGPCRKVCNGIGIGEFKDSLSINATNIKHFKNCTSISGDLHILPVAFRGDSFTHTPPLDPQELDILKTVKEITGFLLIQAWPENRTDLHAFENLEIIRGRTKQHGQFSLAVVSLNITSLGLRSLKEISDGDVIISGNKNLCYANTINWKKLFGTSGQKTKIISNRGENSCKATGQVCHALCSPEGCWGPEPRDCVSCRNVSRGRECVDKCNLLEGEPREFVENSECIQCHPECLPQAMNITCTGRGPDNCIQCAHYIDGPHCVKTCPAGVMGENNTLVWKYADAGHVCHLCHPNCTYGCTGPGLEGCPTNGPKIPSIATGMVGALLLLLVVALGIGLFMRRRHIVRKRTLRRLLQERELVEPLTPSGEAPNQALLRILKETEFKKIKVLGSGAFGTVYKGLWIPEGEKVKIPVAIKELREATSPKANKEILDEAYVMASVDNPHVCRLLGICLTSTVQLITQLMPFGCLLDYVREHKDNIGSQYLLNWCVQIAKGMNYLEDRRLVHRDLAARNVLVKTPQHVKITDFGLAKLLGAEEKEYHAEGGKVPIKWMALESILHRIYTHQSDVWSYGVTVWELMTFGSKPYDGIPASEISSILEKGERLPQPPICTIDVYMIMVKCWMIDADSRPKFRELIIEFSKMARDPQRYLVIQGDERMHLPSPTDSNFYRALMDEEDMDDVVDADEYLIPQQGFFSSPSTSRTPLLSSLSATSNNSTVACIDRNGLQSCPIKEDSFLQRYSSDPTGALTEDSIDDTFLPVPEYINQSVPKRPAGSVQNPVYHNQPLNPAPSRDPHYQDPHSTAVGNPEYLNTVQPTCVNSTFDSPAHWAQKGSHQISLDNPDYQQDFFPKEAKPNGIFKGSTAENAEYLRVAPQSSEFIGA
Sequence of Vascular endothelial growth factor receptor 2 (P35968 whole entry): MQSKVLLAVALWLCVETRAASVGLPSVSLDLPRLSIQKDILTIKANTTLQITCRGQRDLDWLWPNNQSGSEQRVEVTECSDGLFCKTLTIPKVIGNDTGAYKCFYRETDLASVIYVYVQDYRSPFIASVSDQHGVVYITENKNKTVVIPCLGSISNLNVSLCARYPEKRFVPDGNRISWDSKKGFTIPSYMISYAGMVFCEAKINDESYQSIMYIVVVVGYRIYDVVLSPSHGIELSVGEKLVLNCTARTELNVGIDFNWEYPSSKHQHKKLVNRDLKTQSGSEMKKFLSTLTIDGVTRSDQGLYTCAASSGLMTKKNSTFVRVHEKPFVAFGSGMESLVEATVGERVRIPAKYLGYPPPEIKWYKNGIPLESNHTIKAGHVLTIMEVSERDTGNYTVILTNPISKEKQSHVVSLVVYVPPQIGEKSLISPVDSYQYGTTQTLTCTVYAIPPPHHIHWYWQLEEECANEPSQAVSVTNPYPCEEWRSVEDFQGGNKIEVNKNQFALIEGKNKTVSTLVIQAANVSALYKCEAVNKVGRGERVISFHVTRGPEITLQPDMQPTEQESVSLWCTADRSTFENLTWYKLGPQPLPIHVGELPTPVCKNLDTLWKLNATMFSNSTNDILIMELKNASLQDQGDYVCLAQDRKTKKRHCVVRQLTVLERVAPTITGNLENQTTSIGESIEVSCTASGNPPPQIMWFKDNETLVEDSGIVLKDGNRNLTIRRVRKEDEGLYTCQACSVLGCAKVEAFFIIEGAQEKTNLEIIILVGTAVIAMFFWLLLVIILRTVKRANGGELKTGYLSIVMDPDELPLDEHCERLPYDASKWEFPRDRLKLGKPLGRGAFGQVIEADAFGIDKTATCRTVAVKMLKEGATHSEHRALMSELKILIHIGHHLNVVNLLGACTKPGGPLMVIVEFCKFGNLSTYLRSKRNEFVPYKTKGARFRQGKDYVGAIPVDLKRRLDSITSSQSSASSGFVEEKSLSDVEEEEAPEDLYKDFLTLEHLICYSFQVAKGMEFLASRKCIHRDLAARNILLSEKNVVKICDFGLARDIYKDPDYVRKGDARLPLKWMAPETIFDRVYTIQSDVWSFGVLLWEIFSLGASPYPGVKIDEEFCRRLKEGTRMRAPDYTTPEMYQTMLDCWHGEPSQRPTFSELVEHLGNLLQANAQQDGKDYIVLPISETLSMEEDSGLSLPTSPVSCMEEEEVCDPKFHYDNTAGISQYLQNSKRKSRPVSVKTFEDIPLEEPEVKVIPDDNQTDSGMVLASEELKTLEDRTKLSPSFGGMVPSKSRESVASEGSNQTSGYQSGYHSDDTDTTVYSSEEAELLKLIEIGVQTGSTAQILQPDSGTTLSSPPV

A word on the IC50: it is the concentration that gives 50% inhibition. Take `COc1cc(/C=C/C(=O)Nc2cc3c(Nc4ccc(F)c(Cl)c4)ncnc3cc2O[C@H]2CCOC2)cc(OC)c1OC`: the IC50 turned out to be 4.15 µM with A549 (setting [5]), 20.5 µM in test [1] (setting [6]), 28.4 µM in the test on MCF7 (setting [7]) and 24.5 µM with HeLa.

In the case of `COc1ccc(/C=C/C(=O)Nc2cc3c(Nc4ccc(F)c(Cl)c4)ncnc3cc2O[C@H]2CCOC2)c(OC)c1OC`, the IC50 in the test on A549 (setting [5]) came to 0.07 µM; in test [1] (setting [6]) it was 7.67 µM; in the test with MCF7 (setting [7]), 4.65 µM; with HeLa, 4.83 µM; in test [2] it was 0.0036 µM; in test [3] it was 0.478 µM.

Regarding `O=C(/C=C/c1cccc(Cl)c1Cl)Nc1cc2c(Nc3ccc(F)c(Cl)c3)ncnc2cc1O[C@H]1CCOC1`, the IC50 with A549 (setting [5]) stood at 23.2 µM; in test [1] (setting [6]), 27.5 µM; in the test with MCF7 (setting [7]), 30.1 µM; with HeLa, 30.5 µM.

In the case of `O=C(/C=C/c1ccc(Br)cc1)Nc1cc2c(Nc3ccc(F)c(Cl)c3)ncnc2cc1O[C@H]1CCOC1`, the half-inhibitory concentration (IC50) in the test on A549 (setting [5]) is 35.3 µM; in test [1] (setting [6]) it was 28.2 µM; with MCF7 (setting [7]) it was 32.4 µM; in the test with HeLa it was 27.4 µM.

Take `COc1ccc(/C=C/C(=O)Nc2cc3c(Nc4ccc(F)c(Cl)c4)ncnc3cc2O[C@H]2CCOC2)c(OC)c1`: the IC50 with A549 (setting [5]) came to 9.35 µM; in test [1] (setting [6]), 2.76 µM; in the test on MCF7 (setting [7]), 28.6 µM; in the test with HeLa, 26.4 µM.

As for `O=C(/C=C/c1ccc([N+](=O)[O-])cc1)Nc1cc2c(Nc3ccc(F)c(Cl)c3)ncnc2cc1O[C@H]1CCOC1`, the half-inhibitory concentration (IC50) stood at 12 µM in the test with A549 (setting [5]), 22.8 µM in test [1] (setting [6]), 26.7 µM in the test on MCF7 (setting [7]) and 27.4 µM in the test with HeLa.

In the case of `O=C(/C=C/c1ccccc1[N+](=O)[O-])Nc1cc2c(Nc3ccc(F)c(Cl)c3)ncnc2cc1O[C@H]1CCOC1`, the IC50 in the test on A549 (setting [5]) is 8.82 µM; in test [1] (setting [6]), 7.76 µM; with MCF7 (setting [7]) it was 28.4 µM; in the test on HeLa it was 29.6 µM.

Consider `COc1cc(/C=C/C(=O)Nc2cc3c(Nc4ccc(F)c(Cl)c4)ncnc3cc2O[C@H]2CCOC2)cc(OC)c1O`, for which the half-inhibitory concentration (IC50) stood at 26.9 µM in the test with A549 (setting [5]), 26.5 µM in test [1] (setting [6]), 30.5 µM in the test on MCF7 (setting [7]) and 27.4 µM in the test on HeLa.

`COc1ccc(OC)c(/C=C/C(=O)Nc2cc3c(Nc4ccc(F)c(Cl)c4)ncnc3cc2OC)c1`: the IC50 in the test on A549 (setting [5]) was 11.2 µM; in test [1] (setting [6]), 28.6 µM; with MCF7 (setting [7]), 34.2 µM.

For `COc1ccc(/C=C/C(=O)Nc2cc3c(Nc4ccc(F)c(Cl)c4)ncnc3cc2OC)c(OC)c1`, the IC50 with A549 (setting [5]) worked out at 33.2 µM; in test [1] (setting [6]), 38.5 µM; in the test with MCF7 (setting [7]) it was 36.6 µM.

In the case of `COc1ccc(/C=C/C(=O)Nc2cc3c(Nc4ccc(F)c(Cl)c4)ncnc3cc2O[C@H]2CCOC2)cc1`, the half-inhibitory concentration (IC50) is 3.05 µM in the test on A549 (setting [5]); 2.24 µM in test [1] (setting [6]); 5.07 µM with MCF7 (setting [7]); 34.6 µM in the test with HeLa; 0.0091 µM in test [2]; 0.886 µM in test [3].

Turning to `COc1cc2ncnc(Nc3ccc(F)c(Cl)c3)c2cc1NC(=O)/C=C/c1ccc(C#N)cc1`, the half-inhibitory concentration (IC50) entry (with A549 (a549); in test [1] (pc-3); in the test with MCF7 (mcf7)) was “Not Active” each time.

With `COc1ccc(OC)c(/C=C/C(=O)Nc2cc3c(Nc4ccc(F)c(Cl)c4)ncnc3cc2O[C@H]2CCOC2)c1`, the IC50 in the test on A549 (setting [5]) turned out to be 7.3 µM; in test [1] (setting [6]), 8.73 µM; in the test on MCF7 (setting [7]) it was 36.3 µM; with HeLa, 26.8 µM.

`CN(C)C/C=C/C(=O)Nc1cc2c(Nc3ccc(F)c(Cl)c3)ncnc2cc1O[C@H]1CCOC1` [AFATINIB]: the IC50 in the test on A549 (setting [5]) was 0.05 µM; in test [1] (setting [6]) it was 4.1 µM; with MCF7 (setting [7]) it was 5.83 µM; in the test on HeLa, 6.81 µM; in test [4] it was 0.0005 µM.

On to `COc1cc(/C=C/C(=O)Nc2cc3c(Nc4ccc(F)c(Cl)c4)ncnc3cc2O[C@H]2CCOC2)cc(OC)c1`, for which the IC50 is 10.8 µM with A549 (setting [5]), 25.6 µM in test [1] (setting [6]), 30.3 µM with MCF7 (setting [7]) and 34.2 µM in the test on HeLa.

Consider `COc1cc2ncnc(Nc3ccc(F)c(Cl)c3)c2cc1NC(=O)/C=C/c1cc(OC)c(OC)c(OC)c1`, for which the half-inhibitory concentration (IC50) result in the test with A549 (a549) was “Not Active”; in test [1] (setting [6]), 38.2 µM; with MCF7 (mcf7), “Not Active”.

In the case of `O=C(/C=C/c1cc(Br)c(O)c(Br)c1)Nc1cc2c(Nc3ccc(F)c(Cl)c3)ncnc2cc1O[C@H]1CCOC1`, the IC50 in the test on A549 (setting [5]) is 28.8 µM; in test [1] (setting [6]) it was 25.5 µM; with MCF7 (setting [7]), 30.6 µM; with HeLa it was 27.7 µM.

With `COc1cc(/C=C/C(=O)Nc2cc3c(Nc4ccc(F)c(Cl)c4)ncnc3cc2OC)cc(OC)c1`, the results for the half-maximal inhibitory concentration (IC50) entry (in the test on A549 (a549); in test [1] (pc-3); in the test with MCF7 (setting [7])) were “Not Active”, “Not Active” and 38.5 µM, respectively.

`COc1cc2ncnc(Nc3ccc(F)c(Cl)c3)c2cc1NC(=O)/C=C/c1ccccc1[N+](=O)[O-]`: the 50% inhibitory concentration (IC50) with A549 (setting [5]) amounted to 33.2 µM; in test [1] (setting [6]), 14.3 µM; with MCF7 (setting [7]), 36.5 µM.

For the compound `COc1ccc(/C=C/C(=O)Nc2cc3c(Nc4ccc(F)c(Cl)c4)ncnc3cc2OC)cc1`, the half-maximal inhibitory concentration (IC50) result (in the test on A549 (a549); in test [1] (pc-3); with MCF7 (mcf7)) was “Not Active” in each case.

`N#Cc1ccc(/C=C/C(=O)Nc2cc3c(Nc4ccc(F)c(Cl)c4)ncnc3cc2O[C@H]2CCOC2)cc1`: the half-inhibitory concentration (IC50) result was “Not Active” with A549 (a549), 36.6 µM in test [1] (setting [6]) and 9.83 µM with MCF7 (setting [7]).

As for `COc1cc2ncnc(Nc3ccc(F)c(Cl)c3)c2cc1NC(=O)/C=C/c1ccc(F)cc1Cl`, the values for the IC50 result (in the test with A549 (a549); in test [1] (setting [6]); in the test on MCF7 (mcf7)) were “Not Active”, 32.7 µM and “Not Active”, respectively.

In the case of `O=C(/C=C/c1ccc(F)cc1Cl)Nc1cc2c(Nc3ccc(F)c(Cl)c3)ncnc2cc1O[C@H]1CCOC1`, the IC50 in the test with A549 (setting [5]) was determined as 5.19 µM; in test [1] (setting [6]) it was 7.15 µM; in the test with MCF7 (setting [7]) it was 26.2 µM; in the test with HeLa it was 37.5 µM.
